Screening results from PubChem BioAssay.
SKKanGAS inh = blocks kanamycin growth of S. pyogenes SKKanGAS strain; actives 1.3% (n = 300,000); BacTiter-Glo, 6 h; inhibition, % at 7.5 µM;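 active = mean replicate score, as percent of positive control median, at least 50; inconclusive = mean below 50 but one replicate at or above 50; inactive = mean and every replicate below 50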;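 note: strain carries kanamycin resistance gene driven by streptokinase promoter and grows in 40 µg/ml kanamycin; loss of luminescence reflects streptokinase promoter inhibition or plain growth inhibition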
Autophagy HCS = alters autophagy in cells; MEF GFP-LC3 puncta imaging; test concentration mostly 10 µM; calls only at 10 µM (by protocol); actives 0.98% (n = 190,000);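 active = percentage of spot-positive cells more than 3 SD above its plate mean, without a fluorescence outlier flag or 80% toxicity; inconclusive = no clear call, values can overlap the other calls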
Rad51 HR inh = Rad51 (human) homologous recombination inhibition | actives 0.085% (n = 200,000) | AID 1385 | Q06609 | hRad51 DNA strand exchange, fluorescence dequenching | inhibition, % at 10 µM;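 active = inhibition above 40% at the single screening dose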
Target sequence (Q06609 whole entry, looked up): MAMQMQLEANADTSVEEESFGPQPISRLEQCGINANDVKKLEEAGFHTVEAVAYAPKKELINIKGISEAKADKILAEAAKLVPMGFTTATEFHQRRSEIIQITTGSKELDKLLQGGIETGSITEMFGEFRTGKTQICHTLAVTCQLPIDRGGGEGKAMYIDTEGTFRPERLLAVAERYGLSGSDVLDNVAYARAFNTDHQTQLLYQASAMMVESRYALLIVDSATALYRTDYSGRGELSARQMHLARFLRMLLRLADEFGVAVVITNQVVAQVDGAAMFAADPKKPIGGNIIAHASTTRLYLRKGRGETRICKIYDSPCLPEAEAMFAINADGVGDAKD
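Read-out basis: percent inhibition relative to plate controls and blanks / Assay system: human Rad51 nucleoprotein filaments preassembled on unlabelled ssDNA / Timing: filaments 15 min 37 °C, then compound 30 min / Control set: per-plate controls and blanks / Technique: fluorescence dequenching at 485/520 nm / Compound: 10 µM final, single point / Also added: Fluorescein- and BHQ1-tagged 47-mer duplex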
Ins promoter up = MIN6 insulin promoter up-regulation; MIN6 insulin promoter-GFP reporter, high-content imaging; active compounds read high; z-score at 5 µM; actives 0.3% (n = 190,000);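 active = z-score above 3 at 5 µM with at least 500 cells counted in the well; inconclusive = wells under 500 cells, flagged as cytotoxic or low count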
KCC2 mod = modulates chloride dependent transport by human KCC2; KCC2 cells, thallium flux FluoZin-2 fluorescence; B-score of Tl+ flux slope (higher = more flux/activation; lower = inhibition) at 10 µM; actives 2.2% (n = 190,000);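 active = thallium flux slope and its plate-corrected score both differing from the plate sample mean at a set confidence after two filtering rounds, in either direction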;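 note: slope of fluorescence scaled to starting intensity during 10 to 20 s after thallium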
WT yeast gro inh = growth inhibition of WT yeast, mitochondrial fusion screen | inhibition, % at 10 µM | actives 2.1% (n = 190,000) | mitochondrial fusion phenotypic screen, WT strain; in the data active = inhibition above about 58%; tested in S. cerevisiae
KCC2 secondary = KCC2 (human) modulation, secondary assay; shares compounds with KCC2 mod; HEK293-KCC2, thallium flux, FluoZin2 fluorescence; active compounds read high; normalised thallium flux (F/F0 slope) at 10 µM; actives 15% (n = 3,700);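 active = thallium flux slope above the same plate's solvent-only control mean plus 3 SD; inconclusive = the two replicate wells disagree; inactive = no significant difference from solvent-only control wells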
KCC2 bumet counter = bumetanide-insensitive thallium flux in KCC2 cells with ouabain, counter-screen. HEK293-KCC2 + bumetanide/ouabain, thallium flux FluoZin2; active compounds read high. actives 49% (n = 3,700). AID 1714. normalized thallium flux at 10 µM. shares compounds with KCC2 mod;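 active = thallium entry rate above the same plate's blocked-transporter control wells by more than 3 SD; inconclusive = the two repeat wells disagree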;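 note: raw slope of fluorescence over initial fluorescence between 10 and 20 s after thallium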
KCC2 sec2 = KCC2 (human) modulation, second secondary assay; shares compounds with KCC2 mod; HEK293-KCC2, thallium flux FluoZin2 fluorescence; actives lie on both sides; F/F0 rise rate, 10–20 s post-thallium; normalized thallium flux at 10 µM; actives 23% (n = 3,700); AID 1715;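 active = thallium flux slope more than 3 SD above or below the plate's solvent-only control mean, mostly below; inconclusive = the two repeat wells disagreed; inactive = no significant shift from solvent-only controls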
HEK counter1 = parental HEK flux effect, counter-screen; shares compounds with KCC2 mod; HEK293 parental cells, thallium flux FluoZin2, ouabain; baseline-ratio fluorescence slope, 10–20 s after thallium; thallium flux rate (normalised fluorescence) at 10 µM; AID 1716; actives 46% (n = 3,700);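 active = thallium flux rate significantly above the same plate's solvent-only control wells, beyond their mean plus 3 SD; inconclusive = the two replicate wells gave conflicting results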
KCC2 retest ouab = KCC2 (human) modulation, ouabain retest. shares compounds with KCC2 mod. HEK293-KCC2, thallium flux FluoZin2 fluorescence; bidirectional: low = inhibitor, high = activator. raw Tl+ flux slope (below DMSO = inhibition, above = activation) at 10 µM. actives 48% (n = 3,700). AID 1717;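 active = thallium flux slope beyond 3 SD from same-plate DMSO control mean in most replicates, usually higher, sometimes lower; inconclusive = repeat tests gave conflicting results; inactive = no significant difference from controls in most replicates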;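 note: slope of initial-normalized fluorescence between seconds 10 and 20 after thallium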
HEK counter2 = acts in parental HEK cells, second KCC2 counter-screen | thallium flux slope at 10 µM | HEK293 parental, thallium flux FluoZin-2 fluorescence slope | actives 33% (n = 3,700) | AID 1718 | shares compounds with KCC2 mod;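 active = thallium flux slope above the same plate's solvent-control mean plus 3 SD in both duplicate wells; inconclusive = duplicate wells that disagreed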;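 note: run without ouabain in cells lacking the KCC2 cotransporter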
Hits are given with their value. Shown are actives, neighbours in structure and some others; about 4.2% of the full set was active somewhere.

`CCCCC(c1nnnn1Cc1ccco1)N1CCN(c2nc3ccccc3s2)CC1` (centres undefined) gave SKKanGAS inh inactive, Autophagy HCS inactive, Rad51 HR inh inactive, Ins promoter up inactive, KCC2 mod -6.9, WT yeast gro inh inactive, KCC2 secondary inactive, KCC2 bumet counter inactive, KCC2 sec2 inconclusive, HEK counter1 inactive, KCC2 retest ouab 0.015 and HEK counter2 inactive.
CC1CCCC(C)N1c1nnc(NC(=O)c2cc(-c3ccc(Br)cc3)on2)s1 (centres undefined) was read as SKKanGAS inh 51, Autophagy HCS inactive, Ins promoter up inactive, KCC2 mod 12, WT yeast gro inh inactive, KCC2 secondary inactive, KCC2 bumet counter 0.02, KCC2 sec2 inactive, HEK counter1 0.011, KCC2 retest ouab inconclusive and HEK counter2 inconclusive.
For Cc1ccc(NC(=S)NNc2ccc([N+](=O)[O-])cc2S(=O)(=O)Nc2ccccc2C(=O)O)cc1C the results were SKKanGAS inh inactive, Autophagy HCS inactive, Rad51 HR inh inactive, Ins promoter up inactive, KCC2 mod -6.1, WT yeast gro inh inactive, KCC2 secondary inactive, KCC2 bumet counter inactive, KCC2 sec2 0.025, HEK counter1 inconclusive, KCC2 retest ouab 0.012 and HEK counter2 inconclusive.
`CCOC(=O)c1ccc(CNC(=O)CCC(=O)O)cc1` gave SKKanGAS inh inactive, Autophagy HCS inactive, Rad51 HR inh inactive, KCC2 secondary inactive, KCC2 bumet counter inactive, KCC2 sec2 inactive, HEK counter1 inactive, KCC2 retest ouab inactive and HEK counter2 inactive.
`CC(C)NC(=S)N/N=C/c1sc(N2CCCCC2)nc1-c1cccs1` gave SKKanGAS inh inactive, Autophagy HCS inactive, Ins promoter up inactive, KCC2 mod 3.08, WT yeast gro inh inactive, KCC2 secondary inactive, KCC2 bumet counter 0.0112, KCC2 sec2 inactive, HEK counter1 0.00988, KCC2 retest ouab inactive and HEK counter2 inactive.
`COc1ccc(C(=O)Nc2ccc(O)c3ccccc23)cc1OC` gave SKKanGAS inh inactive.
For Cc1ccc(C(CC(=O)c2ccc(Cl)cc2)C(=O)O)cc1 (centres undefined) the results were SKKanGAS inh inactive, Autophagy HCS inactive, Rad51 HR inh inactive, Ins promoter up inactive, KCC2 mod inactive and WT yeast gro inh inactive.
Screening O=C(NCCCn1ncc2ccccc21)c1cc(COc2c(F)cccc2F)on1 returned SKKanGAS inh inactive, Autophagy HCS inactive, Rad51 HR inh inactive, KCC2 mod -5.9, WT yeast gro inh inactive, KCC2 secondary inactive, KCC2 bumet counter inconclusive, KCC2 sec2 0.022, HEK counter1 inactive, KCC2 retest ouab 0.012 and HEK counter2 inactive.
CCN(CC(=O)Nc1ccc(NC(C)=O)cc1)C(=O)CSc1ncnc2sc(C)c(C)c12 was read as SKKanGAS inh inactive.
CCCCc1c(C)nc2ccc(C)cc2c1SCCC(=O)O was read as SKKanGAS inh inactive, Autophagy HCS inactive, Rad51 HR inh inactive, Ins promoter up inactive, KCC2 mod -3.8, WT yeast gro inh inactive, KCC2 secondary inactive, KCC2 bumet counter inconclusive, KCC2 sec2 0.023, HEK counter1 inactive, KCC2 retest ouab 0.015 and HEK counter2 inactive.
CCCOc1ccc(NC2=CC(=O)CC(C)(C)C2)cc1 was read as SKKanGAS inh inactive, Autophagy HCS inactive, Rad51 HR inh inactive, Ins promoter up inactive, WT yeast gro inh inactive, KCC2 secondary inactive, KCC2 bumet counter inactive, KCC2 sec2 inactive, HEK counter1 inactive, KCC2 retest ouab inactive and HEK counter2 inactive.
`Cc1ccccc1-c1nnn(CC(=O)N(C)CC(=O)Nc2ccccc2C(F)(F)F)n1` gave SKKanGAS inh inactive.
For O=C(O)CC1(CC(=O)Nc2ccc(F)c(Cl)c2)CCCCC1 the results were SKKanGAS inh inactive, Rad51 HR inh inactive and Ins promoter up inactive.
Fc1ccc(CSc2nncn2NC/C=C/c2ccccc2)cc1 was read as SKKanGAS inh inactive, Autophagy HCS inactive, Rad51 HR inh inactive, Ins promoter up inactive, WT yeast gro inh inactive, KCC2 secondary inactive, KCC2 bumet counter inactive, KCC2 sec2 inconclusive, HEK counter1 inactive, KCC2 retest ouab inconclusive and HEK counter2 inactive.
Screening C/C(=N\NC(=S)Nc1ccc(C)cc1)c1cccc(N)c1 returned SKKanGAS inh inactive, Autophagy HCS inactive, Rad51 HR inh inactive, Ins promoter up inactive, KCC2 mod 9.45, WT yeast gro inh inactive, KCC2 secondary 0.0184, KCC2 bumet counter 0.0526, KCC2 sec2 inactive, HEK counter1 0.0633, KCC2 retest ouab 0.0476 and HEK counter2 0.0175.
Screening O=C(CN(C(=O)c1csnn1)c1cccc(C(F)(F)F)c1)NC1CCCC1 returned SKKanGAS inh inactive.
For Cc1cc(NC(=O)CCCn2nc([N+](=O)[O-])cc2C)no1 the results were SKKanGAS inh inactive, Autophagy HCS inactive, Rad51 HR inh inactive, Ins promoter up inactive, KCC2 mod inactive and WT yeast gro inh inactive.
`Fc1ccc(/C=C2\CCCC3=C2Nc2ncnn2C3c2ccc(F)cc2)cc1` (centres undefined) gave SKKanGAS inh 64, Autophagy HCS inactive, Rad51 HR inh inactive, Ins promoter up inactive and KCC2 mod inactive.
Screening CCn1c(SCC(=O)N2CCN(c3ccccc3)CC2)nc2c(c1=O)SC(C)C2 (centres undefined) returned SKKanGAS inh inactive, Rad51 HR inh inactive, Ins promoter up inactive, KCC2 mod -3.1, WT yeast gro inh inactive, KCC2 secondary inactive, KCC2 bumet counter inactive, KCC2 sec2 inconclusive, HEK counter1 0.0051, KCC2 retest ouab 0.014 and HEK counter2 0.0084.
